These results are taken from ChEMBL document CHEMBL4732105, “First orally bioavailable prodrug of proteolysis targeting chimera (PROTAC) degrades cyclin-dependent kinases 2/4/6 in vivo” (Eur J Med Chem, 2021).

Activity calls are given as the source filed them. No cut-off for these calls is given here.

In series [1] the test system is A-375. Briefly: Cytotoxicity against human A375 cells assessed as reduction in cell viability after 72 hrs by MTT assay. As to conditions: A-375, 72 h. It is filed as functional, cell-based. Put shortly:
(§1)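 Cells exposed to compound for 72 h and viability read by MTT; IC50 from three independent experiments.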

Series [2] relates to B16-F10. Briefly: Cytotoxicity against mouse B16F10 cells assessed as reduction in cell viability after 72 hrs by MTT assay. It is filed as functional, cell-based. The following applies: B16-F10, 72 h. Summed up:
as §1

The target in series [3] is CDK6/cyclin D3 (Homo sapiens, UniProt Q00534). Briefly: Inhibition of CDK6/Cyclin D (unknown origin). It is filed as protein-complex assay.
Chain of CDK6/cyclin D3 (P30281 whole entry): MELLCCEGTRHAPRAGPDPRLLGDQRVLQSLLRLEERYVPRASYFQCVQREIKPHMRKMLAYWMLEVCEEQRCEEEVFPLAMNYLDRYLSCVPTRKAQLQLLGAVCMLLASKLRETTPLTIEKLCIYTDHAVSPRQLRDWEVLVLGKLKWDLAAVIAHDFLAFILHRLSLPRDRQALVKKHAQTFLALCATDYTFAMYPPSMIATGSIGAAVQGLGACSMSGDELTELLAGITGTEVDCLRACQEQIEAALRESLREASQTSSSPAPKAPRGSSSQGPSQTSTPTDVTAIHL
Chain of CDK6/cyclin D3 (Q00534 whole entry): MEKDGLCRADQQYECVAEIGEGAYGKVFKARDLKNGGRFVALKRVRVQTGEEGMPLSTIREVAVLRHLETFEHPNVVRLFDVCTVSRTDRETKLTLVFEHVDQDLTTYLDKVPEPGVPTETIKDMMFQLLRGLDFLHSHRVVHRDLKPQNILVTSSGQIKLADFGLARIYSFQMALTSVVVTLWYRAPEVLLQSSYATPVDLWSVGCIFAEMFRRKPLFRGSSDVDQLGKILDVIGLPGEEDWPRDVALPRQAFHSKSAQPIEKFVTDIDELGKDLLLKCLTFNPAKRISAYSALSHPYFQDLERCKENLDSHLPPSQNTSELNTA
The target of series [4] is Cyclin-dependent kinase 4/cyclin D1 (Homo sapiens, UniProt P11802). Briefly: Inhibition of CDK4/cyclin D1 (unknown origin). It is filed as protein-complex assay.
Chain of Cyclin-dependent kinase 4/cyclin D1 (P11802 whole entry): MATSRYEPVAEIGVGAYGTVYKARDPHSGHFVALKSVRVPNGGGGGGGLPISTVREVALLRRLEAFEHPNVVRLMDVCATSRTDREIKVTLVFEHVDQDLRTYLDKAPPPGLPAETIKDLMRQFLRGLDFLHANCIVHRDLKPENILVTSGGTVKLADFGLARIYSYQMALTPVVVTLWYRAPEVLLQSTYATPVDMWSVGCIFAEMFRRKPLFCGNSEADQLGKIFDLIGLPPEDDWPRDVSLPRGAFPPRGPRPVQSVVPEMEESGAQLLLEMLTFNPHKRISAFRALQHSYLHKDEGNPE
Chain of Cyclin-dependent kinase 4/cyclin D1 (P24385 whole entry, further chain): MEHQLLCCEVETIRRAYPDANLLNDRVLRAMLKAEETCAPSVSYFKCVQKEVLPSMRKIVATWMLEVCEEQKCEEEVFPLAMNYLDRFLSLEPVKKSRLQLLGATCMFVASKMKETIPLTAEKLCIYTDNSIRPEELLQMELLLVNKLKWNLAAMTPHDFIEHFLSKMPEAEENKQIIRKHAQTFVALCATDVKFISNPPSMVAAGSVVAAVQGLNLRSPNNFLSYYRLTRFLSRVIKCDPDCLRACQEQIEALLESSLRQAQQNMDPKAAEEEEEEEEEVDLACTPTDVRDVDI
The target in series [5] is Cyclin-dependent kinase 2/cyclin E1 (Homo sapiens, UniProt P24941). Briefly: Inhibition of CDK2/Cyclin E (unknown origin). It is filed as protein-complex assay.
A short description of series [6]: Tmax in Sprague-Dawley rat at 200 mg/kg, po. The following applies: in vivo. It is filed as ADME, organism-based. Summed up: (§2)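 SD rats, n = 3, single dose of prodrug: IV by tail vein at 10 mg/Kg, or PO at 200 mg/Kg. Plasma levels of prodrug and released active degrader followed over 0–12 h. Parameters derived by a non-compartmental model.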
The subject of series [7] is B16-F10. Briefly: Antitumor activity against mouse B16F10 cells xenografted in C57BL/6J mouse assessed as supression in tumor size at 200 mg/kg, po measured after 15 days. It is filed as functional, organism-based. As to conditions: time 15.0 day. Put shortly:
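C57BL/6J mice given B16F10 cells […], then dosed orally versus vehicle. Tumor volume and body weight monitored; tumors weighed on day 15 (n = 6). Tumor tissue (n = 5) immunostained for CDK2/4/6.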

Series [8] is described as follows: Cmax in Sprague-Dawley rat at 10 mg/kg, iv. It is filed as ADME, organism-based. The arrangement: route intravenous, dose 10 mg/kg. The following applies: in vivo.
The nature of series [9]: AUC (0 to 12 hrs) in Sprague-Dawley rat at 200 mg/kg, po. It is filed as ADME, organism-based. The arrangement: time < 12 hr, route oral, dose 200 mg/kg. The following applies: in vivo. Summed up:
(§3)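 Single oral dose of 200 mg/Kg to SD rats (n = 3). Prodrug and released active degrader quantified in plasma over 0–12 h; Cmax, Tmax and AUC0-12 derived by non-compartmental model.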

Series [10] is described as follows: Cmax in Sprague-Dawley rat at 200 mg/kg, po. As to conditions: in vivo. It is filed as ADME, organism-based. The arrangement: route oral, dose 200 mg/kg. Put shortly: as §3
Series [11] in a line: Oral bioavailability in Sprague-Dawley rat at 200 mg/kg. It is filed as ADME, organism-based. The following applies: in vivo. Put shortly: as §2
A short description of series [12]: Toxicity in mouse C57BL/6J mouse xenografted with B16F10 cells assessed as effect on body weight at 200 mg/kg, po measured after 15 days. It is filed as organism-based. The following applies: in vivo, 360 h, time 15 day. Put shortly: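 C57BL/6J mice injected […] with B16F10 cells and given compound orally. Tumor volume and body weight monitored, and tumors weighed on day 15. Mean ± SD, n = 6.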

A short description of series [13]: AUC (0 to 12 hrs) in Sprague-Dawley rat at 10 mg/kg, iv. It is filed as ADME, organism-based. The arrangement: time < 12 hr, route intravenous, dose 10 mg/kg. As to conditions: in vivo.

Take `Nc1cccc2c1C(=O)N(C1CCC(=O)NC1=O)C2=O` (stereo not given) [POMALIDOMIDE]: the concentration for half-maximal inhibition (IC50) in series [1] and in [2] was greater than 10000 nM throughout.

`CN(C)C(=O)c1cc2cnc(Nc3ccc(N4CCNCC4)cn3)nc2n1C1CCCC1` [RIBOCICLIB]: the concentration for half-maximal inhibition (IC50) in series [1] and in [2] was greater than 10000 nM throughout.

Turning to `COC(=O)c1ccc(Nc2ncc3cc(C(=O)N(C)C)n(C4CCCC4)c3n2)cc1`, the figures for the IC50 in series [3], in series [4] and in series [5] were 101 nM, 112 nM and 390 nM, respectively.

Turning to `CN(C)C(=O)c1cc2cnc(Nc3ccc(C(=O)NCCCCCCNc4cccc5c4C(=O)N(C4CCC(=O)N(COC(=O)C(C)(C)C)C4=O)C5=O)cc3)nc2n1C1CCCC1` (stereo not given), the time to peak (Tmax) in [6] is 15 min. In series [7], the result was Active. The Cmax in [8] was found to be 111 µg/mL; in series [10], 2260 µg/mL. In addition, the values for the AUC in [9] and in series [13] were 2810 µg·h/mL and 95.7 µg·h/mL, respectively. For the same molecule, the bioavailability in series [11] is 68%. Besides, the Activity result in [12] is recorded as “Non-Toxic”.
